Measured values pooled from the literature.
Lines come from different studies, so protocols differ.
Target: 5-hydroxytryptamine receptor 1A (HTR1A, Homo sapiens, UniProt P08908)
Residues used in one study (P08908 1-422): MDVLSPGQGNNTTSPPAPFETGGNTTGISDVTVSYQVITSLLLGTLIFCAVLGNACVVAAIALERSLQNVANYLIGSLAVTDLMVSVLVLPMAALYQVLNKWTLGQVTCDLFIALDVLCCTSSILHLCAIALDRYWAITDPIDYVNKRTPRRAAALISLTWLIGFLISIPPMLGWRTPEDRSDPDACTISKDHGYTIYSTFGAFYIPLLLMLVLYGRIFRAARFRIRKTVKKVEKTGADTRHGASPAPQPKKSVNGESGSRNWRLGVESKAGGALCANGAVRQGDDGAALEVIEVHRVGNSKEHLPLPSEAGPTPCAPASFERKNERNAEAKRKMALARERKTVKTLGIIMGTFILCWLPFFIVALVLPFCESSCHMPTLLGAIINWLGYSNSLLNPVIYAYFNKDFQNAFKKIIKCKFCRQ

SMILES	test	measurement	value
CC[C@@H](CO)NC(=O)[C@@H]1C=C2c3cccc4c3c(cn4C)C[C@H]2N(C)C1	cell-free assay	Ki	70 nM
NCCc1c[nH]c2cc(F)ccc12	ligand displacement, radioligand	Ki	267 nM
CCCCCNC(=N)N/N=C/c1c[nH]c2ccc(OC)cc12	ligand displacement, radioligand	IC50	143 nM
COCCCN1CCN(c2ccccc2OC)CC1	cell-free assay	Ki	110 nM
CN1C[C@@H](CO)C=C2c3cccc4[nH]cc(c34)C[C@H]21	ligand displacement, radioligand	IC50	2.3 nM
NCCc1c[nH]c2cccc(O)c12	ligand displacement, radioligand	Ki	44 nM
CC(CCc1ccccc1)NC(C)C(O)c1ccc(O)cc1 (stereo not drawn)	calcium signal, antagonist	IC50	11800 nM
CN(C)CCc1c[nH]c2cccc(O)c12	ligand displacement, radioligand	Ki	84 nM
C[C@H](N)Cn1ncc2ccc3c(c21)CCCO3	cell-free assay, radioligand	Ki	294 nM
